# Data published in ChEMBL document CHEMBL3351938, “C5-Alkyl-2-methylurea-Substituted Pyridines as a New Class of Glucokinase Activators” (ACS Med Chem Lett, 2014).
# B1: Hexokinase-4 (Homo sapiens), P35557 (protein)
# chain: MLDDRARMEAAKKEKVEQILAEFQLQEEDLKKVMRRMQKEMDRGLRLETHEEASVKMLPTYVRSTPEGSEVGDFLSLDLGGTNFRVMLVKVGEGEEGQWSVKTKHQMYSIPEDAMTGTAEMLFDYISECISDFLDKHQMKHKKLPLGFTFSFPVRHEDIDKGILLNWTKGFKASGAEGNNVVGLLRDAIKRRGDFEMDVVAMVNDTVATMISCYYEDHQCEVGMIVGTGCNACYMEEMQNVELVEGDEGRMCVNTEWGAFGDSGELDEFLLEYDRLVDESSANPGQQLYEKLIGGKYMGELVRLVLLRLVDENLLFHGEASEQLRTRGAFETRFVSQVESDTGDRKQIYNILSTLGLRPSTTDCDIVRRACESVSTRAAHMCSAGLAGVINRMRESRSEDVMRITVGVDGSVYKLHPSFKERFHASVRRLTPSCEITFIESEEGSGRGAALVSAVACKKACMLGQ
# How the values were obtained:
# [1] = substrate: CCn1nccc1Oc1cc(C[C@H]2CC[C@@](C)(O)CC2)cnc1NC(=O)NC; assay: (§1) Activity of human recombinant Glucokinase measured over 5 mins by spectrophotometry
# How it was run: (§2)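 S_0.5 (K_m for glucose) measured with recombinant human GK; duplicate determinations (n = 2).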
# [2] = substrate: CCn1nccc1Oc1cc(C[C@H]2CC[C@](C)(O)CC2)cnc1NC(=O)NC; assay: as §1; how it was run: as §2
# [3] = substrate: CCn1nccc1Oc1cc(CN2CCOCC2)cnc1NC(=O)NC; assay: as §1; how it was run: as §2
# [4] = substrate: CCc1ncccc1Oc1cc(CC2CCOCC2)cnc1NC(=O)NC; assay: as §1; how it was run: as §2
# [5] = substrate: CCc1ncccc1Oc1cc(CC2CCCCC2)cnc1NC(=O)NC; assay: as §1; how it was run: as §2
# [6] = substrate: CCn1nc(COC)cc1Oc1cc(CC2CCOCC2)cnc1NC(=O)NC; assay: as §1; how it was run: as §2
# [7] = substrate: CCn1nccc1Oc1cc(CCCCOC)cnc1NC(=O)NC; assay: as §1; how it was run: as §2
# [8] = substrate: CNC(=O)Nc1ncc(CC2CCOCC2)cc1Oc1ccnn1C(C)C; assay: as §1; how it was run: as §2
# [9] = substrate: CCn1nccc1Oc1cc(CCCC(C)(C)O)cnc1NC(=O)NC; assay: as §1; how it was run: as §2
# [10] = substrate: CCOCCc1cnc(NC(=O)NC)c(Oc2cccnc2CC)c1; assay: as §1; how it was run: as §2
# [11] = substrate: CCn1nccc1Oc1cc(C[C@H]2CC[C@H](O)CC2)cnc1NC(=O)NC; assay: as §1; how it was run: as §2
# [12] = substrate: CCc1ncccc1Oc1cc(CC(C)C)cnc1NC(=O)NC; assay: as §1; how it was run: as §2
# [13] = substrate: CCn1nccc1Oc1cc(C[C@H]2C[C@H](O)C2)cnc1NC(=O)NC; assay: as §1; how it was run: as §2
# [14] = substrate: CCc1ncccc1Oc1cc(CCCCO)cnc1NC(=O)NC; assay: as §1; how it was run: as §2
# [15] = substrate: CCc1ncccc1Oc1cc(CCCOC)cnc1NC(=O)NC; assay: as §1; how it was run: as §2
# [16] = substrate: CCn1nccc1Oc1cc(C[C@H]2C[C@@](C)(O)C2)cnc1NC(=O)NC; assay: as §1; how it was run: as §2
# [17] = substrate: CCn1nccc1Oc1cc(C[C@H]2C[C@@H](O)C2)cnc1NC(=O)NC; assay: as §1; how it was run: as §2
# [18] = substrate: CCn1nccc1Oc1cc(C(O)C2CCOCC2)cnc1NC(=O)NC; assay: as §1; how it was run: as §2
# [19] = substrate: CCn1nccc1Oc1cc(C[C@@H]2CCO[C@@H](COC)C2)cnc1NC(=O)NC; assay: as §1; how it was run: as §2
# [20] = substrate: CCc1ncccc1Oc1cc(CCCCOC)cnc1NC(=O)NC; assay: as §1; how it was run: as §2
# [21] = substrate: CCn1nccc1Oc1cc(C[C@H]2CC[C@@H](O)CC2)cnc1NC(=O)NC; assay: as §1; how it was run: as §2
# [22] = substrate: CCn1nccc1Oc1cc(CC2CCOCC2)cnc1NC(=O)NC; assay: as §1; how it was run: as §2
# [23] = substrate: CCn1nccc1Oc1cc(C[C@H]2CCO[C@H](COC)C2)cnc1NC(=O)NC; assay: as §1; how it was run: as §2
protein,measurement,setting,value
B1,Km,[1],560 µM
same,Km,[2],690 µM
same,Km,[3],860 µM
same,Km,[4],850 µM
same,Km,[5],760 µM
same,Km,[6],850 µM
same,Km,[7],860 µM
same,Km,[8],950 µM
same,Km,[9],840 µM
same,Km,[10],880 µM
same,Km,[11],710 µM
same,Km,[12],660 µM
same,Km,[13],630 µM
same,Km,[14],850 µM
same,Km,[15],870 µM
same,Km,[16],820 µM
same,Km,[17],720 µM
same,Km,[18],1200 µM
same,Km,[19],880 µM
same,Km,[20],820 µM
same,Km,[21],760 µM
same,Km,[22],840 µM
same,Km,[23],940 µM
